Results taken from ChEMBL document CHEMBL3286330, “Multivalent design of long-acting β(2)-adrenoceptor agonists incorporating biarylamines” (Bioorg Med Chem Lett, 2014).

What follows are compounds tested against Beta-1 adrenergic receptor (Homo sapiens, UniProt P08588) (assay: Displacement of [3H]dihydroalprenolol from beta1 receptor (unknown origin) by liquid scintillation counting and cell based assay).
Beta-1 adrenergic receptor, sequence (P08588 whole entry): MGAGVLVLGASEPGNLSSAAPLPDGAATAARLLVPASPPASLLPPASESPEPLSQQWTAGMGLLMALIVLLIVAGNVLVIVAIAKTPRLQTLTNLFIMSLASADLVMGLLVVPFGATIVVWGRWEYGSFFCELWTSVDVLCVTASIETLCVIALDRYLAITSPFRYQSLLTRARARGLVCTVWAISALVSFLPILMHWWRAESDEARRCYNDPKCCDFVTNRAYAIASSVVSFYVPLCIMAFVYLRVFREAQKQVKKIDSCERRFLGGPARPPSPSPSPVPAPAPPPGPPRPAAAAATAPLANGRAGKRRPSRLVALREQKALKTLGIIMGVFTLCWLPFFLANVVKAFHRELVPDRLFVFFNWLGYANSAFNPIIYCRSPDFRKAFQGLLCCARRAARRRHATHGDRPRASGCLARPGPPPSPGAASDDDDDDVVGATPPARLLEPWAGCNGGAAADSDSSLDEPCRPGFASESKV

Going from `OCc1cc(C(O)CNCCc2ccc(Nc3ccc(F)cc3)cc2)ccc1O` (racemic) to `COc1ccc(Nc2ccc(CCNCC(O)c3ccc(O)c(CO)c3)cc2)cc1` (racemic), the Ki rises from 7940 nM to 31600 nM (4-fold).

Going from `COc1ccc(Nc2ccc(CCNCC(O)c3ccc(O)c(CO)c3)cc2)cc1-c1ccccc1` (racemic) to `OCc1cc(C(O)CNCCc2ccc(Nc3ccc(Oc4ccccc4)cc3)cc2)ccc1O` (racemic), the Ki falls from 20000 nM to 6310 nM (3.2-fold). The second binds more tightly here.

First: CC(C)Oc1ccc(Nc2ccc(CCNCC(O)c3ccc(O)c(CO)c3)cc2)cc1 (racemic)
Second: CCOc1ccc(Nc2ccc(CCNCC(O)c3ccc(O)c(CO)c3)cc2)cc1 (racemic)
The Ki of the first is 2-fold lower: 15800 nM for the first, 31600 nM for the second.

`OCc1cc(C(O)CNCCc2ccc(Nc3cccc4ccccc34)cc2)ccc1O` (racemic) and `OCc1cc(C(O)CNCCc2ccc(NCc3ccc4ccccc4c3)cc2)ccc1O` (racemic) cannot be ordered by Ki: 31600 nM for the first, over 10000 nM for the second.

Going from `OCc1cc(C(O)CNCCc2ccc(N3CCC(Cc4ccccc4)CC3)cc2)ccc1O` (racemic) to `O=C(c1ccccc1)C1CCN(c2ccc(CCNCC(O)c3ccc(O)c(CO)c3)cc2)CC1` (racemic), the Ki rises from 79400 nM to 126000 nM (1.6-fold). The first binds more tightly here.

Compared with `COc1cccc(Nc2ccc(CCNCC(O)c3ccc(O)c(CO)c3)cc2)c1` (racemic), `OCc1cc(C(O)CNCCc2ccc(Nc3ccc4c(c3)CCC4)cc2)ccc1O` (racemic) is 2-fold higher in Ki: 12600 nM for the first, 25100 nM for the second. The first binds more tightly here.

`CC(=O)N1CCN(c2ccc(CCNCC(O)c3ccc(O)c(CO)c3)cc2)CC1` (racemic) and `OCc1cc(C(O)CNCCc2ccc(N3CCN(c4ccccc4)CC3)cc2)ccc1O` (racemic) cannot be ordered by Ki: over 10000 nM for the first, over 10000 nM for the second.

Each compound was assayed against Beta-3 adrenergic receptor (Homo sapiens, UniProt P13945) (assay: Agonist activity at human recombinant beta3 receptor assessed as cAMP accumulation by radioimmunoassay and cell based assay).
Beta-3 adrenergic receptor, sequence (P13945 whole entry): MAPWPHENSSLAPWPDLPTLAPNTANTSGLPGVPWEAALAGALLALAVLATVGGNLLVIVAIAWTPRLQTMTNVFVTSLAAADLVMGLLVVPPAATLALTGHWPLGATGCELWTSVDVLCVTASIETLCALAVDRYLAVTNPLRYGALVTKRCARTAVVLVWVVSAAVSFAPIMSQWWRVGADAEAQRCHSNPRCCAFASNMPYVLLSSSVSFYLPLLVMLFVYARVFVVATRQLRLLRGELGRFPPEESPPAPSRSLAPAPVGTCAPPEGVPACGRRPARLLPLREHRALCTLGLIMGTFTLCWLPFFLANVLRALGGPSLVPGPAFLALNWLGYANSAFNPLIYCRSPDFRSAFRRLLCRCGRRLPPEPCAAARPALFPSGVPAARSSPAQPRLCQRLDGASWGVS

`OCc1cc(C(O)CNCCCCCCOCCCCc2ccccc2)ccc1O` (centres undefined) [SALMETEROL] showed an EC50 of 1000 nM.

These compounds were tested against T1, Beta-2 adrenergic receptor (Homo sapiens, UniProt P07550) (assay: Displacement of [3H]dihydroalprenolol from beta2 receptor (unknown origin) by liquid scintillation counting and cell based assay).
T1 sequence (P07550 whole entry): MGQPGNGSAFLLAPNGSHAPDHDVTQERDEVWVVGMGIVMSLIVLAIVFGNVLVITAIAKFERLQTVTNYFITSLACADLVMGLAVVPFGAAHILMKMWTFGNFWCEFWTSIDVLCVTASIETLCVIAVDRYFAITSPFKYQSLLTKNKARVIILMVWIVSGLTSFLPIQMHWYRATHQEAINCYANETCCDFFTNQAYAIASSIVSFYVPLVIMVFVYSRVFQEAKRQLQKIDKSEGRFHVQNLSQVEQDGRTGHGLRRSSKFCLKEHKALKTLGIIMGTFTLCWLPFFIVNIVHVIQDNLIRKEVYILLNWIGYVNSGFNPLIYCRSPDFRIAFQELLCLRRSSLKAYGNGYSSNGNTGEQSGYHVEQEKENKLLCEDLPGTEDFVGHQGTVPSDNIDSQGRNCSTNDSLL

`OCc1cc(C(O)CNCCc2ccc(Nc3ccc(F)cc3)cc2)ccc1O` (racemic) and `COc1ccc(Nc2ccc(CCNCC(O)c3ccc(O)c(CO)c3)cc2)cc1` (racemic) are the same in Ki: 1260 nM for the first, 1260 nM for the second.

First: COc1ccc(Nc2ccc(CCNCC(O)c3ccc(O)c(CO)c3)cc2)cc1-c1ccccc1 (racemic)
Second: OCc1cc(C(O)CNCCc2ccc(Nc3ccc(Oc4ccccc4)cc3)cc2)ccc1O (racemic)
The Ki of the first is 5-fold lower: 63.1 nM for the first, 316 nM for the second. The first binds more tightly here.

Compared with `CC(C)Oc1ccc(Nc2ccc(CCNCC(O)c3ccc(O)c(CO)c3)cc2)cc1` (racemic), `CCOc1ccc(Nc2ccc(CCNCC(O)c3ccc(O)c(CO)c3)cc2)cc1` (racemic) is 1.6-fold higher in Ki: 100 nM for the first, 158 nM for the second. The first binds more tightly here.

First: OCc1cc(C(O)CNCCc2ccc(Nc3cccc4ccccc34)cc2)ccc1O (racemic)
Second: OCc1cc(C(O)CNCCc2ccc(NCc3ccc4ccccc4c3)cc2)ccc1O (racemic)
The Ki of the first is lower: 6310 nM for the first, over 10000 nM for the second.

Going from `OCc1cc(C(O)CNCCc2ccc(N3CCC(Cc4ccccc4)CC3)cc2)ccc1O` (racemic) to `O=C(c1ccccc1)C1CCN(c2ccc(CCNCC(O)c3ccc(O)c(CO)c3)cc2)CC1` (racemic), the Ki rises from 15800 nM to 39800 nM (2.5-fold).

`COc1cccc(Nc2ccc(CCNCC(O)c3ccc(O)c(CO)c3)cc2)c1` (racemic) and `OCc1cc(C(O)CNCCc2ccc(Nc3ccc4c(c3)CCC4)cc2)ccc1O` (racemic) are within 1.5-fold of each other in Ki: 631 nM for the first, 794 nM for the second.

`CC(=O)N1CCN(c2ccc(CCNCC(O)c3ccc(O)c(CO)c3)cc2)CC1` (racemic) and `OCc1cc(C(O)CNCCc2ccc(N3CCN(c4ccccc4)CC3)cc2)ccc1O` (racemic) cannot be ordered by Ki: over 10000 nM for the first, 31600 nM for the second.

What follows are compounds tested against Beta-2 adrenergic receptor (Cavia porcellus, UniProt Q8K4Z4) (assay: Agonist activity at beta2 receptor in guinea pig trachea assessed as slow onset of inhibition of electrically stimulated contraction).
Summary of the method: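 Guinea pigs pretreated with 6-hydroxy-dopamine (200 mg/kg i.p.) 24 h before. Opened 5 mm tracheal rings between platinum electrodes in normal-K+ (4.7 mM) Krebs at 37 °C with 10 µM indomethacin, 1 µM choline, 3 µM guanethidine. Field stimulation: 9 V, 10 Hz, 1 ms pulses, 10 s train every 100 s. Resting tension 1 g, 1 h equilibration. Onset is the time to maximum effect at an EC80 concentration; slow is >30 min.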

Beta-2 adrenergic receptor (Cavia porcellus, UniProt Q8K4Z4), sequence (Q8K4Z4 whole entry): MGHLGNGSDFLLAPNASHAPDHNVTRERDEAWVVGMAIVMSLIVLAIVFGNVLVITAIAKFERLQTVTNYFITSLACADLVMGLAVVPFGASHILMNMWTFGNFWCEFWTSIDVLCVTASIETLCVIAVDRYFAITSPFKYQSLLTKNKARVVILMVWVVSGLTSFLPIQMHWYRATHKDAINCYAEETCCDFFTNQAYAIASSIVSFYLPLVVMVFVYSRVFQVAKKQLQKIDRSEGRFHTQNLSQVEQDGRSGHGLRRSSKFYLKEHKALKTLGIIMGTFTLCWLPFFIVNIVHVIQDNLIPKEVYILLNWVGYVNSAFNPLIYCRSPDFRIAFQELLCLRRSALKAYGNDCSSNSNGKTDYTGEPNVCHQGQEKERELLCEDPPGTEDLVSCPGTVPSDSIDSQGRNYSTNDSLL

In order of rising EC50:
1. COc1ccc(Nc2ccc(CCNC[C@H](O)c3ccc(O)c(CO)c3)cc2)cc1-c1ccccc1  2 nM
2. OCc1cc(C(O)CNCCCCCCOCCCCc2ccccc2)ccc1O (centres undefined) [SALMETEROL]  31.6 nM
3. CCOc1ccc(Nc2ccc(CCNCC(O)c3ccc(O)c(CO)c3)cc2)cc1 (racemic)  200 nM

These compounds were tested against T1, Beta-2 adrenergic receptor (assay: Agonist activity at human recombinant beta2 receptor assessed as cAMP accumulation by radioimmunoassay and cell based assay).
Format: functional

In order of rising EC50:
1. COc1ccc(Nc2ccc(CCNC[C@H](O)c3ccc(O)c(CO)c3)cc2)cc1-c1ccccc1  0.501 nM
2. COc1ccc(Nc2ccc(CCNCC(O)c3ccc(O)c(CO)c3)cc2)cc1-c1ccccc1 (racemic)  1.26 nM
3. CCOc1ccc(Nc2ccc(CCNCC(O)c3ccc(O)c(CO)c3)cc2)cc1 (racemic)  1.26 nM
4. CC(C)Oc1ccc(Nc2ccc(CCNCC(O)c3ccc(O)c(CO)c3)cc2)cc1 (racemic)  2.51 nM
5. COc1ccc(Nc2ccc(CCNCC(O)c3ccc(O)c(CO)c3)cc2)cc1 (racemic)  3.98 nM
6. OCc1cc(C(O)CNCCc2ccc(Nc3ccc4c(c3)CCC4)cc2)ccc1O (racemic)  7.94 nM
7. COc1cccc(Nc2ccc(CCNCC(O)c3ccc(O)c(CO)c3)cc2)c1 (racemic)  10 nM
8. OCc1cc(C(O)CNCCc2ccc(Nc3ccc(Oc4ccccc4)cc3)cc2)ccc1O (racemic)  20 nM
9. OCc1cc(C(O)CNCCc2ccc(Nc3ccc(F)cc3)cc2)ccc1O (racemic)  31.6 nM
10. OCc1cc(C(O)CNCCc2ccc(NCc3ccc4ccccc4c3)cc2)ccc1O (racemic)  158 nM
11. OCc1cc(C(O)CNCCc2ccc(Nc3cccc4ccccc34)cc2)ccc1O (racemic)  200 nM
12. OCc1cc(C(O)CNCCc2ccc(N3CCN(c4ccccc4)CC3)cc2)ccc1O (racemic)  200 nM
13. OCc1cc(C(O)CNCCc2ccc(N3CCC(Cc4ccccc4)CC3)cc2)ccc1O (racemic)  501 nM
14. O=C(c1ccccc1)C1CCN(c2ccc(CCNCC(O)c3ccc(O)c(CO)c3)cc2)CC1 (racemic)  1260 nM
15. CC(=O)N1CCN(c2ccc(CCNCC(O)c3ccc(O)c(CO)c3)cc2)CC1 (racemic)  10000 nM

Species: Homo sapiens
Assay: Selectivity ratio Ki for beta1 receptor (unknown origin) to Ki for beta2 receptor (unknown origin)

In order of falling Ratio Ki:
1. COc1ccc(Nc2ccc(CCNCC(O)c3ccc(O)c(CO)c3)cc2)cc1-c1ccccc1 (racemic)  319
2. CCOc1ccc(Nc2ccc(CCNCC(O)c3ccc(O)c(CO)c3)cc2)cc1 (racemic)  178
3. CC(C)Oc1ccc(Nc2ccc(CCNCC(O)c3ccc(O)c(CO)c3)cc2)cc1 (racemic)  158
4. OCc1cc(C(O)CNCCc2ccc(Nc3ccc4c(c3)CCC4)cc2)ccc1O (racemic)  31
5. COc1ccc(Nc2ccc(CCNCC(O)c3ccc(O)c(CO)c3)cc2)cc1 (racemic)  27
6. COc1cccc(Nc2ccc(CCNCC(O)c3ccc(O)c(CO)c3)cc2)c1 (racemic)  17
7. OCc1cc(C(O)CNCCc2ccc(Nc3ccc(Oc4ccccc4)cc3)cc2)ccc1O (racemic)  16
8. OCc1cc(C(O)CNCCc2ccc(Nc3ccc(F)cc3)cc2)ccc1O (racemic)  6.5
9. OCc1cc(C(O)CNCCc2ccc(Nc3cccc4ccccc34)cc2)ccc1O (racemic)  5.4
10. OCc1cc(C(O)CNCCc2ccc(N3CCC(Cc4ccccc4)CC3)cc2)ccc1O (racemic)  4.8
11. O=C(c1ccccc1)C1CCN(c2ccc(CCNCC(O)c3ccc(O)c(CO)c3)cc2)CC1 (racemic)  3.4

These compounds were tested against T1, Beta-2 adrenergic receptor (assay: Agonist activity at human beta2 receptor in BEAS-2B cells assessed as cAMP accumulation by radioimmunoassay).
Format: functional, cell-based

`COc1ccc(Nc2ccc(CCNC[C@H](O)c3ccc(O)c(CO)c3)cc2)cc1-c1ccccc1` showed an EC50 of 3.98 nM.
